# KLK5 inh – human KLK5 protease inhibitors, primary screen, biochemical, 1536-well | 0.59% of 210,000 active | inhibition, % at 5 µM | recombinant hK5, fluorogenic AMC substrate cleavage;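 active means inhibition of 40% or more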;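 further: 0% = enzyme controls without compound and 100% = no-enzyme blanks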
# Target sequence (Q9Y337 67-293 limits assumed): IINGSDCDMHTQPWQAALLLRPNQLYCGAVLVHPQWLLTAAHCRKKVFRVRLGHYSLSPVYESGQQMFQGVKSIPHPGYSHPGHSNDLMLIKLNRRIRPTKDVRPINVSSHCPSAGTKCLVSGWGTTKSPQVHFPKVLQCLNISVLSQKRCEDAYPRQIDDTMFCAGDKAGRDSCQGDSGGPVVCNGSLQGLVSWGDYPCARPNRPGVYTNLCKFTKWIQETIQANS
# CTSL1 counter – Fasciola hepatica cathepsin L1 inhibitors, primary screen, counter-screen for PFM18AAP inhibitor project, biochemical, QFRET, fluorogenic peptide substrate | recombinant F. hepatica cathepsin L1, Z-Leu-Arg-MCA fluorescence | inhibition, % at 5.96 µM | 0.49% of 300,000 active | AID 1906, 2009;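 active means inhibition above the mean of all tested compounds plus 3 SD, set per screening campaign, cut at about 17% in these data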;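 further: 0% = plate median of test compound wells and 100% = 1 µM Z-Phe-Ala-diazomethylketone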
# Rce1 inhib – yeast Rce1p protease inhibitors, primary screen, biochemical, fluorescence, cell-free homogeneous; yeast membranes, quenched prenylated peptide cleavage fluorescence; 0.27% of 290,000 active; calls only;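 active means fall in fluorescence gain of 50% or more versus controls, with final raw signal at or below 3038400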;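 further: plate controls were neutral control wells for no effect and wells lacking membranes for full effect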
# Target sequence (Q03530 whole entry, looked up): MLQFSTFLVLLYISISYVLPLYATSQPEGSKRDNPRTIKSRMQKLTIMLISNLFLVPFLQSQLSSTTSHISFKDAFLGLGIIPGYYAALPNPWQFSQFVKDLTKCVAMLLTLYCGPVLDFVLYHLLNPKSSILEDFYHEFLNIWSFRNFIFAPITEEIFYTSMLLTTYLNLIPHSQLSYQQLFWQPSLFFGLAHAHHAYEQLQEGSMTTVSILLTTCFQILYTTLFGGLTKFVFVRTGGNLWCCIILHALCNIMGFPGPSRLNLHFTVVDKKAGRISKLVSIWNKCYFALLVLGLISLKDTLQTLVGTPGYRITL
# thrombin 1536 – human alpha-thrombin inhibitors, primary screen, counter-screen for coagulation protease inhibitor project, biochemical, 1536-well, fluorogenic AMC substrate. Prothrombin (Homo sapiens), P00734. Boc-VPR-AMC fluorogenic substrate cleavage. inhibition, % at 5 µM. 0.26% of 220,000 active;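 active means inhibition at or above 40%; inactive means inhibition below 40%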;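 further: 0% = enzyme with no compound and 100% = wells without enzyme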
#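 Test system: human alpha-thrombin protein / Dosing: one concentration per compound, 5 µM, with 0.2% DMSO / Medium: pH 7.5 Tris-saline with Tween 20 / Benchmarks: no-compound enzyme wells and no-enzyme blanks / Read-out basis: percent inhibition of thrombin substrate cleavage / Timing: reaction at room temperature / Measured by: fluorescence, ex 355 nm, em 460 nm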
# FXIa inh 1536 – human FXIa protease inhibitors, primary screen, biochemical, 1536-well; Coagulation factor XI (Homo sapiens), P03951; purified FXIa, Boc-Glu-Ala-Arg-AMC fluorogenic substrate; inhibition, % at 5 µM; 0.14% of 220,000 active; AID 798, 2007;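 active means inhibition of at least 40%; inactive means inhibition below 40%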;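 further: fluorescence of freed AMC excited at 355 nm; 0% = enzyme without compound and 100% = no enzyme blank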
# FXIIa inh 1536 – human FXIIa protease inhibitors, primary screen, biochemical, 1536-well. purified FXIIa, Boc-QGR-AMC fluorogenic substrate, 2 h. 0.3% of 220,000 active. Coagulation factor XII (Homo sapiens), P00748. inhibition, % at 5 µM; in the data active means inhibition above about 40%;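 further: 0% = enzyme with no compound and 100% = blank without enzyme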
# The depositor's hits bear a star; i = inactive; / = no result shown; + = active, no number. The list is not random: actives were taken first. Their share in the collection is about 1.4%.
SMILES,KLK5 inh,CTSL1 counter,Rce1 inhib,thrombin 1536,FXIa inh 1536,FXIIa inh 1536
CCNc1ccc2c(Cl)cc(=O)oc2c1,-48,6,i,0,31,56*
C=C(C)CN(CC)C(=O)CC1C(=O)NCCN1CC(C)(C)C (stereo unspecified),1,2,i,44*,4,6
Cc1ccc(NC(=O)c2sc(N)nc2-c2ccccc2)cc1C,-1,34*,i,-4,-3,3
CCCCCc1ccc(OCCCC[n+]2ccc(C)cc2)c(CCCCC)c1,40*,0,i,9,3,11
CC(=O)Nc1ccccc1-c1nc2ccc(C(=O)N3CCN(c4cccc(C)c4)C(C)C3)cc2[nH]c1=O (stereo unspecified),59*,2,i,18,-4,16
Cn1c(-c2ccccc2)c[n+]2c1-c1ccccc1C2,-4,1,i,-10,-8,7
CC1CCCCC1NC(=O)COC(=O)c1cc(=O)c2ccccc2o1 (stereo unspecified),-1,3,i,-5,2,7
COc1cccc2[nH]c3c(N4CCN(Cc5ccc6c(c5)OCO6)CC4)ncnc3c12,-3,6,+,-1,-10,1
CC(NC(=O)/C(C#N)=C/c1ccc(Cl)c([N+](=O)[O-])c1)c1ccccc1 (stereo unspecified),1,0,+,-10,6,15
COc1ccccc1NC(=O)C1CCN(C(=O)c2ccco2)CC1,/,-1,i,/,/,/
COc1cc(C(=O)Nc2ccc3c(c2)OCCO3)ccc1OC(F)F,5,-1,i,1,5,13
COC(C/C=C\C(=O)[C@H](C)OCc1ccccc1)OC,/,16,+,/,/,/
COCCCNC(=O)Cc1coc2ccc3ccccc3c12,-9,4,i,1,3,8
COc1cc(NC(=O)CSc2nncn2C)c(C)cc1[N+](=O)[O-],-5,1,i,-5,-1,11
COc1ccc2c(=O)c(-c3ccc(OC)c(OC)c3)coc2c1,-3,0,i,2,1,6
O=C(CC1(O)C(=O)Nc2ccccc21)c1ccccc1 (stereo unspecified),1,-2,i,-6,-8,18
Cc1cc(C(=O)N/N=C/c2c3ccccc3cc3ccccc23)n[nH]1,/,0,+,/,/,/
Cc1cc(N2C(=O)CC(Cc3ccc(Cl)cc3)C2=O)no1 (stereo unspecified),40*,0,i,5,-3,18
COCCN(C(=O)COC(=O)CCOc1cccc(C)c1)c1c(N)n(Cc2ccccc2)c(=O)[nH]c1=O,/,-12,i,/,/,/
CC#CC(=O)N1CCC(CCC(=O)N(C)Cc2ccccc2)CC1,/,2,i,/,/,/
COc1ccc(N2C(=O)C(Cl)=C(Nc3ccccc3OC)C2=O)cc1,-8,1,i,-2,-3,1
O=S(=O)(Nc1ccc(-c2nc3ccccc3o2)cc1)c1ccccc1,-9,7,i,-4,7,15
Cc1ccc(CNC(=O)c2ccc(Cn3nc(C)c(Cl)c3C)o2)cc1,-7,-2,i,-8,-6,3
CCC(C)NC(=O)C(Cc1ccccc1)NS(=O)(=O)c1ccc2c(c1)CCC(=O)N2 (stereo unspecified),/,-1,i,/,/,/
O=C(CN1CCN(c2ccccc2)CC1)Nc1ccc(Oc2ccccc2)cc1,5,0,i,0,1,0
SMILES,KLK5 inh,CTSL1 counter,Rce1 inhib,thrombin 1536,FXIa inh 1536,FXIIa inh 1536
CCOC(=O)NNc1ccc2nonc2c1[N+](=O)[O-],9,24*,/,-6,3,2
CCC1CCC2(CC1)SCC(=O)N2c1ccccc1 (stereo unspecified),63*,0,i,13,59*,30
Cc1ccccc1CN1CCc2c(OCC(=O)N3CCCc4ccccc43)cccc2C1=O,53*,2,i,1,13,9
COc1ccc(CCNC(=O)C(=O)NCC2CCCO2)cc1 (stereo unspecified),-5,1,/,0,2,11
Cc1cc(F)ccc1NC(=O)C1CCCO1 (stereo unspecified),-1,2,i,-5,-4,4
COc1ccc(S(=O)(=O)N2CCCOC2CNC(=O)C(=O)NCc2ccccn2)cc1 (stereo unspecified),/,2,i,/,/,/
O=C1NCCCC2c3cc(O)c4ccccc4c3OC12N1CCCCC1 (stereo unspecified),-15,29*,/,1,5,15
COC(=O)CN(C#N)c1nc(N(C)C)nc(N(C)C)n1,-4,21*,i,8,-7,2
Nc1ccccc1Nc1ccccc1,-13,19*,i,-2,-2,1
COc1ccccc1NC(=O)Cc1nnc(SCC(=O)Nc2nccs2)n1C,/,2,+,/,/,/
CCCC1CCC(C2=N/C(=C\c3ccc(OC)c(OC)c3)C(=O)O2)CC1 (stereo unspecified),-13,3,i,-2,6,16
Cc1n[nH]c(C)c1CCC(=O)N/N=C/c1cccs1,69*,-3,i,20,30,48*
Cc1nn(C)c(=S)n1-c1ccc(Cl)cc1,44*,-3,/,1,28,31
COc1cccc(CNc2ccc3c(c2)ncn3C(C)C)c1OC,58*,1,i,30,7,37
CCCCNC(=O)CCn1c(=O)c2ccccc2n(Cc2ccc(Cl)cc2)c1=O,-7,2,i,-3,13,18
Cc1cccc(N(CC(=O)NC(C)C)C(=O)CCC(=O)Nc2nccs2)c1,/,-1,i,/,/,/
COc1ccccc1C(=O)NCCC(=O)NNC(=O)Cn1ccc(C(F)(F)F)n1,/,2,i,/,/,/
c1ccc(Cc2nnc3sc(C4COc5ccccc5O4)nn23)cc1 (stereo unspecified),-6,18*,i,0,12,2

# Screens (PubChem BioAssay)
